TAAR1 agonist = agonists of human TAAR1; Q96RJ0; CHO RD-HGA16 TAAR1, Fluo-8 calcium fluorescence; vehicle wells 0%, saturating PEA agonist 100%; activation, % at 3 µM; 0.99% of 360,000 active;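 active = activation above the mean activation of all test compounds in the run plus 3 SD, cut at about 38% in these data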
Target sequence (Q96RJ0 whole entry, looked up): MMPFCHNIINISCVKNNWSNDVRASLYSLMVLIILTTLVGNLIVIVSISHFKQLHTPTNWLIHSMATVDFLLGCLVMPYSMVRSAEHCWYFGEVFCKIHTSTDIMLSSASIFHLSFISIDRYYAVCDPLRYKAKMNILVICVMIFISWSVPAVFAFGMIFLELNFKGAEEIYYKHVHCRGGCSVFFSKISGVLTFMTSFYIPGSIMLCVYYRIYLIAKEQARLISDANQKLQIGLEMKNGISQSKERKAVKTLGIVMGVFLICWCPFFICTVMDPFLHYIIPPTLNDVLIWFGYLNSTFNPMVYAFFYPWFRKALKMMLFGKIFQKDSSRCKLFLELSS
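Benchmarks: low control DMSO, high control PEA (EC100); System: CHO RD-HGA16 cells carrying human TAAR1 plus Gα16; Detection: Fluo-8 fluorescence, 5 s baseline then 140 s kinetic read; Schedule: 17-24 h plating, Fluo-8 75 min 37 °C, 30 min RT; Read-out basis: % activation from peak over basal fluorescence ratio, DMSO-to-PEA scaled.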
CHO parental Ca = counter-screen for OX1R antagonists: effect in parental CHO cells; parental CHO-K1, ATP-induced calcium, Fluo-8 fluorescence; AID 463079; inhibition, % at 5.6 µM; 0.63% of 330,000 active;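 active = inhibition above that plate's mean sample inhibition plus 3 SD, cut at about 26% in these data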;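 note: 0% = ATP-challenged DMSO wells and 100% = DMSO wells without ATP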
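Material: Parental CHO cells | Reagent: ATP | Compound dosing: Single nominal dose of 5.6 µM per compound | Detection: Intracellular calcium via Fluo-8 no-wash fluorescent dye | Read-out: % inhibition of ATP-induced calcium mobilization | Benchmarks: Low control ATP plus DMSO, high control DMSO only | Replicates: Singlicate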
GPR7 antagonist = antagonists of human GPR7 (neuropeptides B/W receptor 1); P48145; GPR7-expressing cells, fluorescence antagonist assay; inhibition, % at 4.4 µM; 1.1% of 290,000 active; AID 1861; in the data active = inhibition above about 16%, passing the limit was not always enough;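 note: cells stimulated with the agonist NPW; 0% = agonist with vehicle and 100% = vehicle without agonist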
TAAR1 antag = antagonists of human TAAR1; Q96RJ0; CHO RD-HGA16 TAAR1, Fluo-8 calcium fluorescence, antagonist; inhibition, % at 3 µM; 1.5% of 360,000 active; AID 624466;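 active = inhibition above a per-plate cutoff, the mean inhibition of test compounds on that plate plus 3 SD, cut at about 49% in these data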;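 note: 0% = DMSO plus EC80 beta-PEA response and 100% = DMSO alone without agonist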
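System: CHO RD-HGA16 cells bearing hTAAR1. Reagent: EC80 β-phenethylamine stimulus. Schedule: seeding 17-24 h prior, 75-min 37 °C, 30-min RT dye loading. Signal: Fluo-8 intracellular calcium dye fluorescence, real-time kinetic reads. Read-out: % inhibition from peak post-agonist over basal fluorescence ratio. Benchmarks: vehicle wells and EC80 agonist wells. Replicates: n of 1.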
OX1R antag-1 = human HCRTR1 antagonism; 0.43% of 330,000 active; O43613; inhibition, % at 5 µM; CHO/OX1R cells, Fluo-8 calcium fluorescence, orexin A;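 active = inhibition above its plate's threshold, mean inhibition of all tested compounds on the plate plus 3 SD, cut at about 37% in these data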;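 note: 0% = orexin A challenge wells and 100% = SB-334867-A antagonist wells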
OX1R antag-2 = OX1R (human) antagonism | OX1R-expressing cells, FRET antagonist read-out | inhibition, % at 6.6 µM | 1.8% of 330,000 active | AID 485270; in the data active = inhibition mostly above about 38%, no sharp cut-off; inactive = mostly below about 40%;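 note: 0% = agonist challenge alone and 100% = reference antagonist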
OX1R HTRF confirm = confirmation of human orexin 1 receptor antagonists, HTRF format; shares compounds with OX1R antag-2; 49% of 1,800 active; OX1R-expressing cells, HTRF antagonist assay; inhibition, % at 6.6 µM; in the data active = inhibition above about 55%;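 note: CHO cells expressing OX1R stimulated with orexin A at about EC80; 0% = agonist challenge alone and 100% = reference antagonist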
CHO-K1 HTRF = counter-screen for OX1R antagonists: effect in parental CHO-K1 cells; shares compounds with OX1R antag-2; HTRF counterscreen; 48% of 1,800 active; AID 493232; inhibition, % at 6.6 µM; in the data active = inhibition above about 17%;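 note: 0% = agonist challenge with vehicle and 100% = vehicle alone without agonist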
Active calls of the source: *; nt = no result shown. Most compounds without a hit are left out; they make up all but 4.6% or so of the library.

SMILES | TAAR1 agonist | CHO parental Ca | GPR7 antagonist | TAAR1 antag | OX1R antag-1 | OX1R antag-2 | OX1R HTRF confirm | CHO-K1 HTRF
Cc1cc(C)c2nc(N3CCN(C(=O)c4ccco4)CC3)sc2c1 | 3 | -14 | nt | -28 | -23 | 82* | 22 | 5
COc1ncnc2c1ncn2CCCN(CCCc1ccccc1)CCCn1cnc2c(OC)ncnc21 | -1 | nt | nt | -9 | nt | nt | nt | nt
CN1CCN(S(=O)(=O)c2cccc(C(=O)NC3(C)CCS(=O)(=O)C3)c2)CC1 (configuration not stated) | 2 | -9 | nt | -26 | -1 | 6 | nt | nt
C=CCn1c(=N)c(C#N)cc2c(=O)n3ccccc3nc21 | 4 | -2 | -12 | 13 | -9 | 102* | 55* | 78*
O=C(COC(=O)Cc1ccc(S(=O)(=O)N2CCOCC2)s1)Nc1ccc(F)cc1F | 4 | -4 | nt | 11 | -8 | -3 | nt | nt
CC(=O)c1ccc(NC(=O)Nc2ccc3c(c2)N(C)C(=O)CS3)cc1 | 44* | -1 | -6 | 76* | -15 | 79* | 19 | 11
N#C/C(=N\Nc1ccc([N+](=O)[O-])cc1)C(N)=S | 5 | 8 | 4 | -30 | 17 | 90* | 64* | 51*

Screening data deposited in PubChem by The Scripps Research Institute Molecular Screening Center.
